Our source for the Activity, ED50 and UI values is ChEMBL document CHEMBL1177892, “Synthesis, anti-inflammatory and ulcerogenicity studies of some substituted pyrimido[1,6-a]azepine derivatives” (Eur J Med Chem, 2010).

The subject of data set [1] is Rattus norvegicus. The data set can be described thus: Antiinflammatory activity in albino rat assessed as inhibition of carrageenan-induced paw oedema at […], ip administered 1 hr before carrageenan challenge measured after 3 hrs relative to control. It counts as functional. The arrangement: scale not given: the % may be the effect or the level left. The following applies: in the assay text read “relative to diclofenac sodium” for “relative to control”. The procedure, abridged:
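Albino rats of both sexes (120–150 g) were pre-hydrated with 3 ml water/rat by gastric tube. Oedema was induced by s.c. sub-plantar injection of 1% carrageenan gel into the right hind paw. Right and left paw dorso-ventral thickness was read with dial calipers at 1, 2 and 3 h. Inhibition % = (1 − Lt/Lc) × 100, using mean paw-thickness increase of treated versus control rats.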
(In general: In the carrageenan paw model, swelling and tenderness develop within hours.)

Data set [2] deals with Rattus norvegicus. As to the kind of experiment: Antiinflammatory activity in ip dosed albino rat assessed as inhibition of carrageenan-induced paw oedema administered 1 hr before carrageenan challenge measured after 3 hrs relative to control. The format is functional, organism-based. An outline of the steps:
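Carrageenan paw-oedema model in albino rats of both sexes (120–150 g), water-loaded with 3 ml by gastric tube. […] was calculated from doses of […], with paw-thickness inhibition read 3 h after sub-plantar injection of 1% carrageenan. Inhibition % = (1 − Lt/Lc) × 100.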

The subject of data set [3] is Rattus norvegicus. As to the kind of experiment: Toxicity in albino rat at 20 mg/kg assessed as ulcerogenicity. The following applies: in vivo.
Data set [4] relates to Rattus norvegicus. As to the kind of experiment: Toxicity in albino rat at 20 mg/kg assessed as ulcer index. The following applies: in vivo.

On to `N#CC1=C(NCN2CCOCC2)N(c2ccccc2)C(=O)N2CCCCC(N3CCCC3)C12` (stereo not drawn), for which the Activity in the data set with Rattus norvegicus [1] came out at 50.68%.
On the same count and under the same terms, in the case of `COc1ccc(N/C=N/C2=C(C#N)C3C(N4CCCC4)CCCCN3C(=O)N2c2ccccc2)cc1` (stereo not drawn) it was 57.3%.
Consider `O=C([O-])Cc1ccccc1Nc1c(Cl)cccc1Cl.[Na+]` [DICLOFENAC SODIUM], for which, in the data set with Rattus norvegicus [2], the ED50 is 7.26 µmol/kg. Moreover, the Activity in the data set on Rattus norvegicus [3] stood at 6%. Besides, the UI in the data set on Rattus norvegicus [4] came to 9.
Take `CCOC(=O)C(=O)NC1=C(C#N)C2C(N3CCCC3)CCCCN2C(=O)N1c1ccccc1` (stereo not drawn): the ED50 with Rattus norvegicus [2] came out at 9.13 µmol/kg. In addition, the Activity in the data set on Rattus norvegicus [3] was 1%; with Rattus norvegicus [1], 104.45%. In addition, the UI in the data set on Rattus norvegicus [4] stood at 2.5.
On to `N#Cc1c2n(c(=O)n(-c3ccccc3)c1=N)CCCCC2N1CCCC1` (stereo not drawn), for which, in the data set on Rattus norvegicus [2], the ED50 worked out at 8.5 µmol/kg. Besides, the Activity in the data set on Rattus norvegicus [1] came to 106.62%.
Take `COc1ccc(/C=N/C2=C(C#N)C3C(N4CCCC4)CCCCN3C(=O)N2c2ccccc2)cc1` (stereo not drawn): the Activity in the data set with Rattus norvegicus [1] worked out at 85.91%.
As to `COC(=O)C(=O)NC1=C(C#N)C2C(N3CCCC3)CCCCN2C(=O)N1c1ccccc1` (stereo not drawn), the median effective dose (ED50) in the data set on Rattus norvegicus [2] worked out at 10.6 µmol/kg. The Activity with Rattus norvegicus [3] was 1%; in the data set with Rattus norvegicus [1] it was 100.79%. For the same molecule, the UI in the data set with Rattus norvegicus [4] is given as 2.2.
For `N#CC1=C(NC(=O)c2ccccc2O)N(c2ccccc2)C(=O)N2CCCCC(N3CCCC3)C12` (stereo not drawn), the Activity in the data set on Rattus norvegicus [1] is listed as 74.65%.
As for `N#CC1=C(/N=C/c2ccccc2)N(c2ccccc2)C(=O)N2CCCCC(N3CCCC3)C12` (stereo not drawn), the Activity in the data set with Rattus norvegicus [1] is 95.9%.
Regarding `N#CC1=C(/N=C/Nc2ccc([N+](=O)[O-])cc2)N(c2ccccc2)C(=O)N2CCCCC(N3CCCC3)C12` (stereo not drawn), the Activity was 3% in the data set on Rattus norvegicus [3] and 97.71% in the data set with Rattus norvegicus [1]. In the data set with Rattus norvegicus [4], the UI stood at 4.8.
In the case of `N#CC1=C(NCN2CCCCC2)N(c2ccccc2)C(=O)N2CCCCC(N3CCCC3)C12` (stereo not drawn), in the data set with Rattus norvegicus [1], the Activity stood at 48.05%.
The same measure, in the same setting: for `N#CC1=C(NC(=O)Cc2ccccc2Nc2c(Cl)cccc2Cl)N(c2ccccc2)C(=O)N2CCCCC(N3CCCC3)C12` (stereo not drawn) the value was 76.71%; for `N#CC1=C(NCC(=O)N2CCCC2)N(c2ccccc2)C(=O)N2CCCCC(N3CCCC3)C12` (stereo not drawn), 63.93%.
As to `N#CC1=C(NCC(=O)O)N(c2ccccc2)C(=O)N2CCCCC(N3CCCC3)C12` (stereo not drawn), in the data set with Rattus norvegicus [2], the ED50 worked out at 10.3 µmol/kg. Besides, the Activity was 4% in the data set with Rattus norvegicus [3] and 101.82% with Rattus norvegicus [1]. The UI with Rattus norvegicus [4] is given as 5.4.
Regarding `N#CC1=C(NCC(=O)N2CCOCC2)N(c2ccccc2)C(=O)N2CCCCC(N3CCCC3)C12` (stereo not drawn), the Activity in the data set with Rattus norvegicus [1] is reported as 83.9%.
Turning to `N#CC1=C(NCC(=O)N2CCCCC2)N(c2ccccc2)C(=O)N2CCCCC(N3CCCC3)C12` (stereo not drawn), in the data set on Rattus norvegicus [1], the Activity amounted to 61.07%.
Take `N#CC1=C(N)N(c2ccccc2)C(=O)N2CCCCC(N3CCCC3)C12` (stereo not drawn): in the data set on Rattus norvegicus [2], the 50% effective dose (ED50) stood at 6.61 µmol/kg. In addition, the Activity in the data set on Rattus norvegicus [1] is given as 102.85%.
With `N#CC1=C(/N=C/Nc2ccccc2)N(c2ccccc2)C(=O)N2CCCCC(N3CCCC3)C12` (stereo not drawn), the Activity in the data set on Rattus norvegicus [1] is recorded as 90.52%.
Turning to `N#CC1=C(NCN2CCCC2)N(c2ccccc2)C(=O)N2CCCCC(N3CCCC3)C12` (stereo not drawn), in the data set on Rattus norvegicus [1], the Activity came to 40.29%.
On to `N#CC1=C(/N=C/c2ccc([N+](=O)[O-])cc2)N(c2ccccc2)C(=O)N2CCCCC(N3CCCC3)C12` (stereo not drawn), for which the ED50 with Rattus norvegicus [2] is 7.14 µmol/kg. The results for the Activity with Rattus norvegicus [3] and in the data set on Rattus norvegicus [1] were 2% and 104.68%, respectively. Further, the UI in the data set on Rattus norvegicus [4] is 3.6.

As usually defined, the ED50 is the midpoint of the dose-response relation.
